Laboratory results: ChEMBL document CHEMBL5058577, “EUbOPEN Chemogenomics Library 2 (Multiplex)” (2022)

Tested on: HEK-293T
Assay: Multiplex assay against HEK293T
Type: toxicity, cell-based
Conditions: human
Outline: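 Per cents of healthy-nucleus cells form the tubulin, mitochondrial-mass and membrane-permeability phenotype values. Live cells were stained at seeding with Hoechst33342, BioTracker Green Microtubule Cytoskeleton Dye, MitoTracker Red and Annexin V Alexa Fluor 680. After compound addition they were imaged on a CQ1 microscope at 37°C and 5% CO2, and CellPathfinder machine-learning gating split them into Hoechst high-intensity objects or normal cells, normal cells into healthy, pyknosed or fragmented nuclei, and pyknosed cells into mitotic or apoptotic.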

[1] = 12 h, 1 µM, compound concentration 1 uM, replicate 1
[2] = 12 h, 1 µM, compound concentration 1 uM, replicate 2
[3] = 12 h, 10 µM, compound concentration 10 uM, replicate 1
[4] = 12 h, 10 µM, compound concentration 10 uM, replicate 2
[5] = 24 h, 1 µM, compound concentration 1 uM, replicate 1
[6] = 24 h, 1 µM, compound concentration 1 uM, replicate 2
[7] = 24 h, 10 µM, compound concentration 10 uM, replicate 1
[8] = 24 h, 10 µM, compound concentration 10 uM, replicate 2
[9] = 48 h, 1 µM, compound concentration 1 uM, replicate 1
[10] = 48 h, 1 µM, compound concentration 1 uM, replicate 2
[11] = 48 h, 10 µM, compound concentration 10 uM, replicate 1
[12] = 48 h, 10 µM, compound concentration 10 uM, replicate 2

CC(=O)NCCc1c(Cc2ccccc2)[nH]c2ccccc12 [LUZINDOLE]
Population Apoptotic (%) [1]: 38% | Population Fragmented Nuclei (%) [1]: 7% | Population Healthy Nuclei (%) [1]: 79% | Population Hoechst High Intensity Objects (%) [1]: 11% | Population Membrane Permeable-Phenotype (%) [1]: 0% | Population Mitochondria Different-Phenotype (%) [1]: 54% | Population Mitotic Cells (%) [1]: 61% | Population Normal (%) [1]: 88% | Population Pyknosed Nuclei (%) [1]: 12% | Population Tubulin-Different-Phenotype (%) [1]: 39% | Total Cell Count [1]: 412 | Population Apoptotic (%) [2]: 43% | Population Fragmented Nuclei (%) [2]: 5% | Population Healthy Nuclei (%) [2]: 80% | Population Hoechst High Intensity Objects (%) [2]: 8% | Population Mitochondria Different-Phenotype (%) [2]: 68% | Population Mitotic Cells (%) [2]: 56% | Population Normal (%) [2]: 91% | Population Pyknosed Nuclei (%) [2]: 13% | Population Tubulin-Different-Phenotype (%) [2]: 27% | Total Cell Count [2]: 304 | Population Apoptotic (%) [3]: 37% | Population Fragmented Nuclei (%) [3]: 8% | Population Healthy Nuclei (%) [3]: 77% | Population Hoechst High Intensity Objects (%) [3]: 10% | Population Membrane Permeable-Phenotype (%) [3]: 0% | Population Mitochondria Different-Phenotype (%) [3]: 61% | Population Mitotic Cells (%) [3]: 62% | Population Normal (%) [3]: 89% | Population Pyknosed Nuclei (%) [3]: 14% | Population Tubulin-Different-Phenotype (%) [3]: 45% | Total Cell Count [3]: 379 | Population Apoptotic (%) [4]: 53% | Population Fragmented Nuclei (%) [4]: 5% | Population Healthy Nuclei (%) [4]: 80% | Population Hoechst High Intensity Objects (%) [4]: 9% | Population Mitochondria Different-Phenotype (%) [4]: 72% | Population Mitotic Cells (%) [4]: 46% | Population Normal (%) [4]: 90% | Population Tubulin-Different-Phenotype (%) [4]: 35% | Total Cell Count [4]: 315 | Population Apoptotic (%) [5]: 20% | Population Fragmented Nuclei (%) [5]: 12% | Population Healthy Nuclei (%) [5]: 75% | Population Hoechst High Intensity Objects (%) [5]: 7% | Population Membrane Permeable-Phenotype (%) [5]: 0% | Population Mitochondria Different-Phenotype (%) [5]: 33% | Population Mitotic Cells (%) [5]: 80% | Population Normal (%) [5]: 92% | Population Pyknosed Nuclei (%) [5]: 11% | Population Tubulin-Different-Phenotype (%) [5]: 26% | Total Cell Count [5]: 546 | Population Apoptotic (%) [6]: 40% | Population Fragmented Nuclei (%) [6]: 7% | Population Healthy Nuclei (%) [6]: 82% | Population Hoechst High Intensity Objects (%) [6]: 8% | Population Mitochondria Different-Phenotype (%) [6]: 45% | Population Mitotic Cells (%) [6]: 60% | Population Normal (%) [6]: 91% | Population Pyknosed Nuclei (%) [6]: 10% | Population Tubulin-Different-Phenotype (%) [6]: 18% | Total Cell Count [6]: 379 | Population Apoptotic (%) [7]: 40% | Population Fragmented Nuclei (%) [7]: 9% | Population Healthy Nuclei (%) [7]: 81% | Population Hoechst High Intensity Objects (%) [7]: 10% | Population Membrane Permeable-Phenotype (%) [7]: 1% | Population Mitochondria Different-Phenotype (%) [7]: 40% | Population Mitotic Cells (%) [7]: 60% | Population Normal (%) [7]: 89% | Population Pyknosed Nuclei (%) [7]: 8% | Population Tubulin-Different-Phenotype (%) [7]: 32% | Total Cell Count [7]: 502 | Population Apoptotic (%) [8]: 28% | Population Fragmented Nuclei (%) [8]: 11% | Population Healthy Nuclei (%) [8]: 77% | Population Hoechst High Intensity Objects (%) [8]: 11% | Population Membrane Permeable-Phenotype (%) [8]: 0% | Population Mitochondria Different-Phenotype (%) [8]: 58% | Population Mitotic Cells (%) [8]: 71% | Population Normal (%) [8]: 88% | Population Pyknosed Nuclei (%) [8]: 11% | Population Tubulin-Different-Phenotype (%) [8]: 24% | Total Cell Count [8]: 388 | Population Apoptotic (%) [9]: 24% | Population Fragmented Nuclei (%) [9]: 16% | Population Healthy Nuclei (%) [9]: 78% | Population Hoechst High Intensity Objects (%) [9]: 3% | Population Membrane Permeable-Phenotype (%) [9]: 1% | Population Mitochondria Different-Phenotype (%) [9]: 16% | Population Mitotic Cells (%) [9]: 75% | Population Normal (%) [9]: 96% | Population Pyknosed Nuclei (%) [9]: 5% | Population Tubulin-Different-Phenotype (%) [9]: 12% | Total Cell Count [9]: 965 | Population Apoptotic (%) [10]: 46% | Population Fragmented Nuclei (%) [10]: 12% | Population Healthy Nuclei (%) [10]: 82% | Population Hoechst High Intensity Objects (%) [10]: 6% | Population Membrane Permeable-Phenotype (%) [10]: 0% | Population Mitochondria Different-Phenotype (%) [10]: 23% | Population Mitotic Cells (%) [10]: 53% | Population Normal (%) [10]: 93% | Population Tubulin-Different-Phenotype (%) [10]: 13% | Total Cell Count [10]: 522 | Population Apoptotic (%) [11]: 27% | Population Fragmented Nuclei (%) [11]: 13% | Population Healthy Nuclei (%) [11]: 79% | Population Hoechst High Intensity Objects (%) [11]: 9% | Population Membrane Permeable-Phenotype (%) [11]: 0% | Population Mitochondria Different-Phenotype (%) [11]: 27% | Population Mitotic Cells (%) [11]: 72% | Population Normal (%) [11]: 90% | Population Pyknosed Nuclei (%) [11]: 7% | Population Tubulin-Different-Phenotype (%) [11]: 17% | Total Cell Count [11]: 742 | Population Apoptotic (%) [12]: 36% | Population Fragmented Nuclei (%) [12]: 11% | Population Healthy Nuclei (%) [12]: 82% | Population Hoechst High Intensity Objects (%) [12]: 6% | Population Mitochondria Different-Phenotype (%) [12]: 32% | Population Mitotic Cells (%) [12]: 63% | Population Normal (%) [12]: 93% | Population Pyknosed Nuclei (%) [12]: 5% | Population Tubulin-Different-Phenotype (%) [12]: 19% | Total Cell Count [12]: 573
